{
  "source": "ChEMBL document CHEMBL1129569",
  "about": "“Synthesis and anticonvulsant activities of N-Benzyl-2-acetamidopropionamide derivatives” (J Med Chem, 1996)",
  "key": {"[1]": {"assay": "(§1) Neurotoxic toxicity was evaluated by rotarod test after intraperitoneal administration", "assay_type": "organism-based", "settings": "mouse, in vivo, ip", "method_in_brief": "(§2)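 Mice, ip, in 0.5% methylcellulose suspension. Impairment was defined as failure to stay balanced for 1 min on a 1 in. knurled rod turning at 6 rpm, in each of three successive trials.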"}, "[2]": {"test_system": "Mus musculus", "assay": "Effective dose against maximal electroshock seizure in mice after intraperitoneal administration", "assay_type": "functional", "method_in_brief": "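Mice, ip; compounds suspended in 0.5% (w/v) methylcellulose in water, 0.01 mL/g body weight. Butacaine-containing saline electrolyte was dropped on the eyes, then corneal electrodes delivered 60-cycle AC, 50 mA, 0.2 s. The endpoint was abolition of hindlimb tonic extension.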"}, "[3]": {"assay": "Neurotoxic toxicity in mice was evaluated by rotarod test after intraperitoneal administration", "assay_type": "organism-based", "settings": "mouse, in vivo, ip", "method_in_brief": "as §2"}, "[4]": {"assay": "Protective index between TD50/MES ED50 when administered intraperitoneally to mouse", "assay_type": "ADME, organism-based", "settings": "in vivo, ip, read-out: PI"}, "[5]": {"test_system": "Rattus norvegicus", "assay": "Effective dose against maximal electroshock seizure in rat after oral administration", "assay_type": "functional", "method_in_brief": "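Male Sprague Dawley rats dosed orally with a suspension in 0.5% (w/v) methylcellulose in water. After anaesthetic electrolyte eye drops, corneal 60-cycle AC was applied at 150 mA for 0.2 s. Protection meant abolition of hindlimb tonic extensor.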"}, "[6]": {"assay": "Neurotoxic toxicity against Rat was evaluated by rotarod test afte oral administration", "assay_type": "organism-based", "settings": "in vivo"}, "[7]": {"assay": "Protective index between TD50/MES ED50 when administered orally to rat", "assay_type": "ADME, organism-based", "settings": "in vivo, po, read-out: PI", "method_in_brief": "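Rats, oral. PI = TD50 (ataxia, gait and placing-response assessment) / MES ED50 (150 mA, 0.2 s corneal shock), with both taken at the time of peak effect.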"}, "[8]": {"assay": "Protective index between TD50/MES ED50 when administered intraperitoneally to mice", "assay_type": "ADME, organism-based", "settings": "mouse, in vivo, ip; read-out: PI"}, "[9]": {"assay": "Neurotoxic toxicity was evaluated by rotarod test after intraperitoneal administration determined from horizontal screen test", "assay_type": "organism-based", "settings": "mouse, in vivo, ip"}, "[10]": {"test_system": "Mus musculus", "assay": "as §1", "assay_type": "organism-based", "settings": "in vivo, ip", "method_in_brief": "as §2"}, "[11]": {"assay": "Neurotoxic toxicity against Rat was evaluated by rotarod test afte oral administration <250", "assay_type": "organism-based", "settings": "in vivo"}, "[12]": {"settings": "Mus musculus, ip, read-out: ED50"}},
  "note": "Where “and” joins values, the source holds several entries; their conditions need not be identical. Identical values can stand only once.",
  "data": [
    {"smiles": "CCNCC(NC(C)=O)C(=O)NCc1ccccc1", "note": "(centres undefined)", "values": [
      {"measurement": "TD50", "setting": "[1]", "value": 100, "unit": "mg/kg"},
      {"measurement": "ED50", "setting": "[2]; [12]", "value": "> 100", "unit": "mg/kg"}
    ]},
    {"smiles": "CC(=O)N[C@H](CO)C(=O)NCc1ccccc1", "values": [
      {"measurement": "TD50", "setting": "[3]", "value": "> 500", "unit": "mg/kg"},
      {"measurement": "ED50", "setting": "[2]; [12]", "value": 53, "unit": "mg/kg"},
      {"measurement": "selectivity ratio", "setting": "[4]", "value": "> 9.4"}
    ]},
    {"smiles": "CC(=O)NC(NO)C(=O)NCc1ccccc1", "note": "(centres undefined)", "values": [
      {"measurement": "ED50", "setting": "[2]; [12]", "value": 100, "unit": "mg/kg"}
    ]},
    {"smiles": "COC[C@@H](NC(C)=O)C(=O)NCc1cccc(F)c1", "values": [
      {"measurement": "TD50", "setting": "[1]", "value": 46, "unit": "mg/kg"},
      {"measurement": "ED50", "setting": "[5]", "value": 6.9, "unit": "mg/kg"},
      {"measurement": "TD50", "setting": "[6]", "value": "> 400", "unit": "mg/kg"},
      {"measurement": "ED50", "setting": "[2]; [12]", "value": 6.9, "unit": "mg/kg"},
      {"measurement": "selectivity ratio", "setting": "[7]", "value": "> 58"},
      {"measurement": "selectivity ratio", "setting": "[8]", "value": 6.7}
    ]},
    {"smiles": "CC(=O)NC(CI)C(=O)NCc1ccccc1", "note": "(centres undefined)", "values": [
      {"measurement": "TD50", "setting": "[1]", "value": 300, "unit": "mg/kg"}
    ]},
    {"smiles": "CON(C)C(NC(C)=O)C(=O)NCc1ccccc1", "note": "(centres undefined)", "values": [
      {"measurement": "TD50", "setting": "[9]", "value": 51, "unit": "mg/kg"},
      {"measurement": "ED50", "setting": "[2]; [12]", "value": 6.7, "unit": "mg/kg"},
      {"measurement": "selectivity ratio", "setting": "[8]", "value": 7.6}
    ]},
    {"smiles": "CC(=O)NC(C)C(=O)NCc1ccccc1", "note": "(centres undefined)", "values": [
      {"measurement": "ED50", "setting": "[5]", "value": 48, "unit": "mg/kg"},
      {"measurement": "selectivity ratio", "setting": "[7]", "value": "> 21"},
      {"measurement": "selectivity ratio", "setting": "[8]", "value": 5.9}
    ]},
    {"smiles": "CNCC(NC(C)=O)C(=O)NCc1ccccc1", "note": "(centres undefined)", "values": [
      {"measurement": "TD50", "setting": "[10]", "value": "< 300 mg/kg and > 100 mg/kg"},
      {"measurement": "ED50", "setting": "[2]", "value": "<300 mg/kg and >100 mg/kg"}
    ]},
    {"smiles": "CC(=O)NC(CN)C(=O)NCc1ccccc1", "note": "(centres undefined)", "values": [
      {"measurement": "TD50", "setting": "[1]", "value": "> 100", "unit": "mg/kg"},
      {"measurement": "ED50", "setting": "[2]; [12]", "value": "> 100", "unit": "mg/kg"}
    ]},
    {"smiles": "CCOCC(NC(C)=O)C(=O)NCc1ccccc1", "note": "(centres undefined)", "values": [
      {"measurement": "TD50", "setting": "[1]", "value": 78, "unit": "mg/kg"},
      {"measurement": "ED50", "setting": "[5]", "value": 19, "unit": "mg/kg"},
      {"measurement": "selectivity ratio", "setting": "[4]", "value": 4.6},
      {"measurement": "selectivity ratio", "setting": "[7]", "value": "> 26"}
    ]},
    {"smiles": "CC(=O)NC(CBr)C(=O)NCc1ccccc1", "note": "(centres undefined)", "values": [
      {"measurement": "TD50", "setting": "[10]", "value": "> 100 mg/kg and < 300 mg/kg"}
    ]},
    {"smiles": "CC(=O)NC(CO)C(=O)NCc1ccccc1", "note": "(centres undefined)", "values": [
      {"measurement": "TD50", "setting": "[9]", "value": "< 300", "unit": "mg/kg"},
      {"measurement": "ED50", "setting": "[2]", "value": ">100 mg/kg and <300 mg/kg"}
    ]},
    {"smiles": "CC(=O)NC(CN1CCOCC1)C(=O)NCc1ccccc1", "note": "(centres undefined)", "values": [
      {"measurement": "TD50", "setting": "[1]", "value": "> 300", "unit": "mg/kg"},
      {"measurement": "ED50", "setting": "[2]", "value": "<300 mg/kg and >100 mg/kg"}
    ]},
    {"smiles": "CC(=O)NC(CCl)C(=O)NCc1ccccc1", "note": "(centres undefined)", "values": [
      {"measurement": "TD50", "setting": "[10]", "value": "< 300 mg/kg and > 100 mg/kg"},
      {"measurement": "ED50", "setting": "[2]; [12]", "value": 100, "unit": "mg/kg"}
    ]},
    {"smiles": "COC[C@H](NC(C)=O)C(=O)NCc1ccccc1", "values": [
      {"measurement": "TD50", "setting": "[3]", "value": "> 300", "unit": "mg/kg"},
      {"measurement": "ED50", "setting": "[5]", "value": "> 30", "unit": "mg/kg"},
      {"measurement": "TD50", "setting": "[6]", "value": "> 30", "unit": "mg/kg"},
      {"measurement": "ED50", "setting": "[2]", "value": ">100 mg/kg and <300 mg/kg"}
    ]},
    {"smiles": "CONC(NC(C)=O)C(=O)NCc1ccccc1", "note": "(centres undefined)", "values": [
      {"measurement": "ED50", "setting": "[2]; [12]", "value": 6.2, "unit": "mg/kg"},
      {"measurement": "selectivity ratio", "setting": "[8]", "value": 7.4}
    ]},
    {"smiles": "CC(=O)NC(CN(C)C)C(=O)NCc1ccccc1", "note": "(centres undefined)", "values": [
      {"measurement": "TD50", "setting": "[1]", "value": "> 300", "unit": "mg/kg"}
    ]},
    {"smiles": "CSCC(NC(C)=O)C(=O)NCc1ccccc1", "note": "(centres undefined)", "values": [
      {"measurement": "TD50", "setting": "[10]", "value": "< 300 mg/kg and > 100 mg/kg"}
    ]},
    {"smiles": "COC[C@@H](NC(C)=O)C(=O)NCc1ccc(F)cc1", "values": [
      {"measurement": "ED50", "setting": "[5]", "value": 2.6, "unit": "mg/kg"},
      {"measurement": "TD50", "setting": "[11]", "value": "> 125", "unit": "mg/kg"},
      {"measurement": "TD50", "setting": "[6]", "value": "< 250", "unit": "mg/kg"},
      {"measurement": "ED50", "setting": "[2]; [12]", "value": 4.2, "unit": "mg/kg"},
      {"measurement": "selectivity ratio", "setting": "[8]", "value": 6.7}
    ]},
    {"smiles": "CC(=O)N[C@@H](C)C(=O)NCc1ccccc1", "values": [
      {"measurement": "selectivity ratio", "setting": "[8]", "value": 1.5}
    ]},
    {"smiles": "CC(=O)N[C@H](C)C(=O)NCc1ccccc1", "values": [
      {"measurement": "ED50", "setting": "[5]", "value": 28, "unit": "mg/kg"},
      {"measurement": "ED50", "setting": "[2]; [12]", "value": 55, "unit": "mg/kg"},
      {"measurement": "selectivity ratio", "setting": "[7]", "value": "> 36"},
      {"measurement": "selectivity ratio", "setting": "[8]", "value": 3.9}
    ]},
    {"smiles": "COC[C@@H](NC(C)=O)C(=O)NCc1ccccc1", "note": "[LACOSAMIDE]", "values": [
      {"measurement": "TD50", "setting": "[6]", "value": "> 500", "unit": "mg/kg"}
    ]},
    {"smiles": "O=C1NC(=O)C(c2ccccc2)(c2ccccc2)N1", "note": "[PHENYTOIN]", "values": [
      {"measurement": "ED50", "setting": "[5]", "value": 23, "unit": "mg/kg"},
      {"measurement": "ED50", "setting": "[2]; [12]", "value": 6.5, "unit": "mg/kg"},
      {"measurement": "selectivity ratio", "setting": "[4]", "value": 6.6},
      {"measurement": "selectivity ratio", "setting": "[7]", "value": "> 22"}
    ]},
    {"smiles": "CCCC(CCC)C(=O)O", "note": "[VALPROIC ACID]", "values": [
      {"measurement": "ED50", "setting": "[5]", "value": 400, "unit": "mg/kg"},
      {"measurement": "ED50", "setting": "[2]; [12]", "value": 290, "unit": "mg/kg"}
    ]}
  ]
}
